Results from ChEMBL document CHEMBL1129450, “Synthesis, molecular modeling, and K+ channel-blocking activity of dequalinium analogues having semirigid linkers” (J Med Chem, 1996).

What was measured:
Rattus norvegicus [1] = species: Rattus norvegicus; experiment: Inhibition of after-hyperpolarization (AHP) in cultured rat sympathetic neurons; assay type: functional; settings: Sympathetic neuron
Procedure, shortened: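 Compounds from 2 mM MeOH stocks, each tested at two to four concentrations on at least three cells. AHP inhibition was obtained by digitally subtracting blocker records from controls, with the peak difference given as % of control AHP at the same time point.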

Rattus norvegicus [2] = species: Rattus norvegicus; experiment: Equi-effective molar ratio expressed as the ratio of tested compound concentration to that of dequalinium that cause 50% inhibition of the AHP in rat sympathetic neurons; assay type: functional, Sympathetic neuron

Nc1cc[n+](Cc2ccc(-c3cccc(-c4ccc(C[n+]5ccc(N)c6ccccc65)cc4)n3)cc2)c2ccccc12 showed an IC50 (Rattus norvegicus [1]) of 360 nM and a Ratio (Rattus norvegicus [2]) of 0.59.
With Nc1cc[n+](Cc2ccc(C[n+]3ccc(N)c4ccccc43)cc2)c2ccccc12 the IC50 (Rattus norvegicus [1]) was 2800 nM and the Ratio (Rattus norvegicus [2]) was 3.7.
With Nc1cc[n+](Cc2ccc3ccc4ccc(C[n+]5ccc(N)c6ccccc65)cc4c3c2)c2ccccc12 the IC50 (Rattus norvegicus [1]) was 200 nM and the Ratio (Rattus norvegicus [2]) was 0.33.
Nc1cc[n+](Cc2ccc3cc(C[n+]4ccc(N)c5ccccc54)ccc3c2)c2ccccc12 was tested, and the IC50 (Rattus norvegicus [1]) was 490 nM and the Ratio (Rattus norvegicus [2]) was 0.83.
Nc1cc[n+](Cc2ccc(-c3ccc(-c4ccc(C[n+]5ccc(N)c6ccccc65)cc4)cc3)cc2)c2ccccc12 gave an IC50 (Rattus norvegicus [1]) of 1900 nM and a Ratio (Rattus norvegicus [2]) of 2.3.
In the case of Nc1cc[n+](Cc2ccc(-c3ccc(C[n+]4ccc(N)c5ccccc54)cc3)cc2)c2ccccc12, the IC50 (Rattus norvegicus [1]) is reported as 380 nM and the Ratio (Rattus norvegicus [2]) is reported as 0.4.
Nc1cc[n+](Cc2ccc(CCCc3ccc(C[n+]4ccc(N)c5ccccc54)cc3)cc2)c2ccccc12 gave an IC50 (Rattus norvegicus [1]) of 200 nM and a Ratio (Rattus norvegicus [2]) of 0.31.
Work on Nc1cc[n+](Cc2ccc(C#Cc3ccc(C[n+]4ccc(N)c5ccccc54)cc3)cc2)c2ccccc12 yielded an IC50 (Rattus norvegicus [1]) of 1000 nM and a Ratio (Rattus norvegicus [2]) of 1.41.
For Nc1cc[n+](Cc2ccc3c(c2)Cc2cc(C[n+]4ccc(N)c5ccccc54)ccc2-3)c2ccccc12, the IC50 (Rattus norvegicus [1]) was 310 nM and the Ratio (Rattus norvegicus [2]) was 0.33.
In the case of Nc1cc[n+](Cc2ccc(CCc3ccc(C[n+]4ccc(N)c5ccccc54)cc3)cc2)c2ccccc12, the IC50 (Rattus norvegicus [1]) is reported as 410 nM and the Ratio (Rattus norvegicus [2]) is reported as 0.71.
Work on Nc1cc[n+](Cc2ccc(CCCCc3ccc(C[n+]4ccc(N)c5ccccc54)cc3)cc2)c2ccccc12 yielded an IC50 (Rattus norvegicus [1]) of 370 nM and a Ratio (Rattus norvegicus [2]) of 0.44.
In the case of Nc1cc[n+](Cc2ccc(/C=C/c3ccc(C[n+]4ccc(N)c5ccccc54)cc3)cc2)c2ccccc12, the IC50 (Rattus norvegicus [1]) is reported as 940 nM and the Ratio (Rattus norvegicus [2]) is reported as 1.46.
In the case of Nc1cc[n+](Cc2ccc(Cc3ccc(C[n+]4ccc(N)c5ccccc54)cc3)cc2)c2ccccc12, the IC50 (Rattus norvegicus [1]) is reported as 450 nM and the Ratio (Rattus norvegicus [2]) is reported as 0.39.
Compound Nc1cc[n+](Cc2cccc(-c3cccc(C[n+]4ccc(N)c5ccccc54)c3)c2)c2ccccc12 has an IC50 (Rattus norvegicus [1]) of 290 nM and a Ratio (Rattus norvegicus [2]) of 0.55.
With Nc1cc[n+](Cc2ccc(/C=C\c3ccc(C[n+]4ccc(N)c5ccccc54)cc3)cc2)c2ccccc12 the IC50 (Rattus norvegicus [1]) was 190 nM and the Ratio (Rattus norvegicus [2]) was 0.24.
Cc1cc(N)c2ccccc2[n+]1CCCCCCCCCC[n+]1c(C)cc(N)c2ccccc21.[Cl-].[Cl-] [DEQUALINIUM CHLORIDE] showed an IC50 (Rattus norvegicus [1]) of 650 nM and a Ratio (Rattus norvegicus [2]) of 1.
